Published values of several laboratories.
Protocols differ between the studies behind these lines.
Organism: Pseudomonas aeruginosa
Effect on: microbial growth

SMILES	method	strain	time	notes	MIC
O=C(CCCCCCCC[P+](c1ccccc1)(c1ccccc1)c1ccccc1)Nc1ccc(O)c(O)c1.[Br-]	broth dilution	ATCC27853	18 h	–	> 32 µg/mL
CC(C)Oc1c(NC(=O)c2ccc(NC(=O)[C@H](CC(N)=O)NC(=O)c3ccc(NC(=O)c4ccc(C#N)cc4)cc3)cc2)ccc(C(=O)O)c1O	–	PA14	–	–	> 64 µg/mL
CN(C)[C@@H]1C(O)=C(C(N)=O)C(=O)[C@@]2(O)C(O)=C3C(=O)c4c(O)c(NCC(C)(C)CN5CCCC5)nc(Cl)c4C[C@H]3C[C@@H]12.Cl	broth dilution	ATCC27853	–	–	32 µg/mL
COC1CN(Cc2ccc3cc4c(c(O)c3c2)C(=O)C2=C(O)[C@]3(O)C(=O)C(C(N)=O)=C(O)[C@@H](N(C)C)[C@@H]3C[C@@H]2C4)C1	broth dilution	ATCC27853	–	–	32 µg/mL
Cc1ccc2nc(-c3ccc([N+](=O)[O-])cc3)n(Cc3ccccc3)c2c1	broth dilution	ATCC27853	–	–	128 µg/mL
O=C(CCCCCC[P+](c1ccccc1)(c1ccccc1)c1ccccc1)Nc1ccc(O)c(O)c1.[Br-]	broth dilution	ATCC27853	18 h	–	> 32 µg/mL
CCN1CCN(C(=O)N[C@@H](C(=O)N[C@@H]2C(=O)N3C(C(=O)O)=C(CSc4nnnn4C)CS[C@H]23)c2ccc(O)cc2)C(=O)C1=O	broth dilution	PAO1	–	–	4 µg/mL
CO[C@@H](C(N)=O)[C@H](NC(=O)c1ccc(NC(=O)c2ccc(C#N)cc2)cc1)C(=O)Nc1ccc(C(=O)Nc2ccc(C(=O)Nc3ccc(C(=O)O)cc3)c(O)c2OC(C)C)cc1	–	PA14	–	–	0.5 µg/mL
CC(C)C1NC(=O)C(C(=O)NC(C(=O)NC2C(=O)N3C2SC(C)(C)C3C(=O)O)c2ccccc2)=C1O (stereo not shown)	–	–	–	–	50 µg/mL
CN(C)CC(C)(C)CNc1nc(Cl)c2c(c1O)C(=O)C1=C(O)[C@]3(O)C(=O)C(C(N)=O)=C(O)[C@@H](N(C)C)[C@@H]3C[C@@H]1C2.Cl	broth dilution	ATCC27853	–	–	32 µg/mL
O=C1NN=C(N=Cc2ccccc2)C1=NNn1c(-c2ccccc2)nc2ccccc2c1=O	broth dilution	–	24 h	–	114 µM
C[C@@H](O)[C@H]1C(=O)N2C(C(=O)O)=C(S[C@@H]3CN[C@H](C(=O)N(C)C)C3)[C@H](C)[C@H]12	–	–	–	–	1.3 µM
CC1=NN(CNc2c(O)c(S(=O)(=O)O)cc3ccccc23)C(=O)C1=NNn1c(-c2ccccc2)nc2ccccc2c1=O	broth dilution	–	24 h	–	41.8 µM
COc1c(C)c(OCc2ccccc2)c(C)c(O)c1C(=O)/C=C/c1ccccc1	broth dilution	ATCC27853	–	–	5000 µg/mL
CC(C)Oc1c(NC(=O)c2ccc(NC(=O)[C@H](CC(N)=O)NC(=O)c3ccc(NC(=O)c4ccc(F)cc4)cc3)cc2)ccc(C(=O)Nc2ccc(C(=O)O)cc2)c1O	–	PA14	–	–	> 64 µg/mL
CN(C)CCCNc1nc(Cl)c2c(c1O)C(=O)C1=C(O)[C@]3(O)C(=O)C(C(N)=O)=C(O)[C@@H](N(C)C)[C@@H]3C[C@@H]1C2.Cl	broth dilution	ATCC27853	–	–	> 32 µg/mL
CC1(C)S[C@@H]2[C@H](NC(=O)C(C(=O)O)c3ccccc3)C(=O)N2[C@H]1C(=O)O (stereo partly shown)	broth dilution	–	–	clinical isolate	> 200 µM
C=CCn1c(-c2ccc(Cl)c(Cl)c2)nc2ccccc21	broth dilution	ATCC27853	–	–	512 µg/mL
CCCCCCC/C=C/C(=O)N1C(=O)/C(=C(\O)CCCC)C(=O)C1CC(C)C (stereo not shown)	–	PA01	–	–	> 200 µg/mL
C[C@H]1COc2c(N3CCN(C)CC3)c(F)cc3c(=O)c(C(=O)O)cn1c23	agar dilution	ATCC27	–	–	1 µg/mL
O=C(O)c1cn(C2CC2)c2cc(N3CCNCC3)c(F)cc2c1=O	broth dilution	–	24 h	–	9.43 µM
CC1(C)SC2C(NC(=O)C(NC(=O)C3=C(O)C(Cc4ccc(F)cc4)NC3=O)c3ccccc3)C(=O)N2C1C(=O)O (stereo not shown)	–	–	–	–	25 µg/mL
Cc1ccc(C)n1-c1ccc(-c2nnc(S)s2)cc1	broth dilution	ATCC10145	18 h	–	2 µg/mL
CC(C)Oc1c(NC(=O)c2ccc(NC(=O)[C@H](CC(N)=O)NC(=O)c3ccc(NC(=O)c4ccc(NC(=O)c5ccc([N+](=O)[O-])cc5)cc4)cc3)cc2)ccc(C(=O)Nc2ccc(C(=O)O)cc2)c1O	–	PA14	–	–	> 64 µg/mL
Cc1ccc(C)n1-c1ccc(-c2nnc(-c3cccc([N+](=O)[O-])c3)[nH]2)cc1	broth dilution	ATCC10145	18 h	–	250 µg/mL

SMILES	method	strain	time	notes	MIC
Clc1ccc(-c2nc3ccccc3n2Cc2ccccc2)cc1Cl	broth dilution	ATCC27853	–	–	256 µg/mL
CCCCCCC/C=C/C(=O)N1C(=O)/C(=C(/C)O)C(=O)C1CO (stereo not shown)	–	PA01	–	–	> 200 µg/mL
Cc1cccc(NCc2ccc(Oc3ccccn3)cc2)c1	–	–	–	–	> 25 µg/mL
Cn1cc(NC(=O)C(CC(N)=O)NC(=O)c2ccc(NC(=O)c3ccc(C#N)cc3)cc2)cc1-c1nc2ccc(C(=O)Nc3ccc(C(=O)O)cc3)c(O)c2[nH]1 (stereo not shown)	–	PA14	–	–	> 64 µg/mL
O=[N+]([O-])c1ccc(O)c2ncccc12	broth dilution	ATCC27853	–	–	16 µg/mL
CC(=O)Nc1ccc(C(=O)Nc2ccc(C(=O)N[C@@H](CC(N)=O)C(=O)Nc3ccc(C(=O)Nc4ccc(C(=O)Nc5ccc(C(=O)O)cc5)c(O)c4OC(C)C)cc3)cc2)cc1	–	PA14	–	–	> 64 µg/mL
COc1c(C)c(OC(=O)c2ccccc2)c(C)c(O)c1C(=O)/C=C/c1ccccc1	broth dilution	ATCC27853	–	–	5000 µg/mL
CC(C)Oc1c(NC(=O)c2ccc(NC(=O)[C@H](CC(N)=O)NC(=O)c3ccc(NC(=O)c4ccc([N+](=O)[O-])cc4)cc3)cc2)ccc(C(=O)Nc2ccc(C(=O)O)c(F)c2)c1O	–	PA14	–	–	> 64 µg/mL
CCCCCCC/C=C/C(=O)N1CC(=O)/C(=C(\C)O)C1=O	–	PA01	–	–	200 µg/mL
CCCCCC(=O)Oc1c(C)c(O)c(C(=O)/C=C/c2ccccc2)c(OC)c1C	broth dilution	ATCC27853	–	–	5000 µg/mL
O=c1cc(-c2ccc(O)c(O)c2)oc2cc(O)cc(O)c12	broth dilution	PAO1	–	–	256 µg/mL
CC(C)OCCNc1nc(Cl)c2c(c1O)C(=O)C1=C(O)[C@]3(O)C(=O)C(C(N)=O)=C(O)[C@@H](N(C)C)[C@@H]3C[C@@H]1C2.Cl.Cl.Cl	broth dilution	ATCC27853	–	–	> 32 µg/mL
Cc1ccc(C)n1-c1ccc(-c2n[nH]c(=S)[nH]2)cc1	broth dilution	ATCC10145	18 h	–	8 µg/mL
Fc1ccc(NCc2ccc(Oc3ccccn3)cc2)cc1	–	–	–	–	> 12.5 µg/mL
CN(Cc1ccc2cc3c(c(O)c2c1)C(=O)C1=C(O)[C@]2(O)C(=O)C(C(N)=O)=C(O)[C@@H](N(C)C)[C@@H]2C[C@@H]1C3)c1ccccc1	broth dilution	ATCC27853	–	–	32 µg/mL
CNC(=O)c1cc(Oc2ccc(NC(=O)Nc3ccc(Cl)c(C(F)(F)F)c3)cc2)ccn1	–	DSM19882	–	–	> 100 µM
Cc1ncc(O)c2c1C[C@H]1C[C@H]3[C@H](N(C)C)C(O)=C(C(N)=O)C(=O)[C@@]3(O)C(O)=C1C2=O.Cl.Cl	broth dilution	ATCC27853	–	–	16 µg/mL
CC(C)Oc1c(NC(=O)c2ccc(NC(=O)[C@H](CC(N)=O)NC(=O)c3ccc(NC(=O)c4ccc([N+](=O)[O-])c5cccnc45)cc3)cc2)ccc(C(=O)Nc2ccc(C(=O)O)cc2)c1O	–	PA14	–	–	> 64 µg/mL
CCCCCCC#Cc1cncc(-c2nnc(SCc3ccc([N+](=O)[O-])o3)n2C)c1	–	–	–	–	≥ 20 µg/mL
Cc1nc(Cl)c2c(c1O)C(=O)C1=C(O)[C@]3(O)C(=O)C(C(N)=O)=C(O)[C@@H](N(C)C)[C@@H]3C[C@@H]1C2.Cl	broth dilution	ATCC27853	–	–	> 32 µg/mL
COc1cccc(NCc2ccc(Oc3ccccn3)cc2)c1	–	–	–	–	> 25 µg/mL
CCCCCCC#Cc1cncc(-c2nnc(SCc3ccc(C#N)cc3)n2C)c1	–	–	–	–	≥ 20 µg/mL
CN(C)c1c2c(c(O)c3cc(F)ccc13)C(=O)C1=C(O)[C@]3(O)C(=O)C(C(N)=O)=C(O)[C@@H](N(C)C)[C@@H]3C[C@@H]1C2	broth dilution	ATCC27853	–	–	> 32 µg/mL
CC1(C)SC2C(NC(=O)C(NC(=O)C3=C(O)C(c4ccccc4)NC3=O)c3ccccc3)C(=O)N2C1C(=O)O (stereo not shown)	–	–	–	–	50 µg/mL
